Activity calls are given as the source filed them. The rule behind the calls is not given here.
What was measured:
HCT-116 [1] = test: Induction of apoptosis in human HCT-116 cells assessed as viable cells at 1 uM incubated for > 6 hrs by annexin V/PI staining based analysis (Rvb=90.04%); format: functional; details: read-out: Activity
HCT-116 [2] = test: Induction of apoptosis in human HCT-116 cells assessed as viable cells at 5 uM incubated for > 6 hrs by annexin V/PI staining based analysis (Rvb=90.04%); format: functional; details: read-out: Activity
HCT-116 [3] = test: Induction of apoptosis in human HCT-116 cells assessed as late apoptosis at 10 uM incubated for > 6 hrs by annexin V/PI staining based analysis (Rvb=6.12%); format: functional
[4] = molecular target: Dual specificity protein kinase CLK2 (Homo sapiens, UniProt P49760); test: Inhibition of N-terminal FLAG-tagged human CLK2 at 123 nM in the presence of ATP by Kinome scan method relative to control; details: time > 6.0 hrs
Sequence of Dual specificity protein kinase CLK2 (P49760 whole entry, looked up): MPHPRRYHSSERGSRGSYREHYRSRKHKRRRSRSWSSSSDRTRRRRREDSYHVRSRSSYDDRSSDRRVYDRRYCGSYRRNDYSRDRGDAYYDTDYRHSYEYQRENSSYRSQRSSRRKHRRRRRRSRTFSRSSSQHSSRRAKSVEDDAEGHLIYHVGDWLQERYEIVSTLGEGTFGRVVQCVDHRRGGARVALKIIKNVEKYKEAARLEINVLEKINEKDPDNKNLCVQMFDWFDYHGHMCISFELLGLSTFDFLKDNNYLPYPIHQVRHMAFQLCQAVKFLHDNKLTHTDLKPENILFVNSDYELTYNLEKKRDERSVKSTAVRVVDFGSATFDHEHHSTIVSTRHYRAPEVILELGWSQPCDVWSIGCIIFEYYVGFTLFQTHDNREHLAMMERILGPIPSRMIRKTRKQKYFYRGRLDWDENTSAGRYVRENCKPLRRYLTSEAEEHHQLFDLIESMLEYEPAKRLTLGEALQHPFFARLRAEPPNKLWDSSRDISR

[5] = molecular target: Dual specificity tyrosine-phosphorylation-regulated kinase 4 (Homo sapiens) (UniProt Q9NR20); test: Inhibition of DYRK4 (unknown origin) at 1110 nM in the presence of ATP by Kinome scan method relative to control; details: time > 6.0 hrs
[6] = molecular target: SRSF protein kinase 1 (Homo sapiens) (UniProt Q96SB4); test: Inhibition of SRPK1 (unknown origin) at 1110 nM in the presence of ATP by Kinome scan method relative to control; details: time > 6.0 hrs
Sequence of SRSF protein kinase 1 (Homo sapiens) (Q96SB4 whole entry): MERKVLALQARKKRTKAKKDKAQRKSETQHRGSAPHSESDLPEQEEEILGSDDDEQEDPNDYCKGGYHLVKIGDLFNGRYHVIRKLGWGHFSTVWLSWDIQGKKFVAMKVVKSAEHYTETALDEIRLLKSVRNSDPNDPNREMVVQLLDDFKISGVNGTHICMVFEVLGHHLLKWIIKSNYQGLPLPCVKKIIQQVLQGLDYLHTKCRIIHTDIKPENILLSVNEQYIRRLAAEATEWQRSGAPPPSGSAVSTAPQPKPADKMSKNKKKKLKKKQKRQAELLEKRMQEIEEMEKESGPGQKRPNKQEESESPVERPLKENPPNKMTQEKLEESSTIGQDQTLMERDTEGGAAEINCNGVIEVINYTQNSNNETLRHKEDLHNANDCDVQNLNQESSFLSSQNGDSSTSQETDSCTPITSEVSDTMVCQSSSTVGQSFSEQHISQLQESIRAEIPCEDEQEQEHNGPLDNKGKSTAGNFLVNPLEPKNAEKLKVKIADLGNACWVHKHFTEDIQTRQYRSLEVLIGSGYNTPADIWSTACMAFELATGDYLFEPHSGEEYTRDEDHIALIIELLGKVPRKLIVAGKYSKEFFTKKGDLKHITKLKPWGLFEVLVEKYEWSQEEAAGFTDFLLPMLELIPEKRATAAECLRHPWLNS

[7] = molecular target: SRSF protein kinase 1 (Homo sapiens) (UniProt Q96SB4); test: Inhibition of SRPK1 (unknown origin) at 123 nM in the presence of ATP by Kinome scan method relative to control; details: time > 6.0 hrs
[8] = molecular target: SRSF protein kinase 2 (Homo sapiens) (UniProt P78362); test: Inhibition of SRPK2 (unknown origin) at 123 nM in the presence of ATP by Kinome scan method relative to control; details: time > 6.0 hrs
[9] = molecular target: Tyrosine-protein kinase ABL1 (Homo sapiens) (UniProt P00519); test: Inhibition of ABL1 (unknown origin) at 1000 nM in the presence of ATP by Kinome scan method relative to control; details: time > 6.0 hrs
[10] = molecular target: AMP-activated protein kinase (AMPK) alpha-1/beta-1/gamma-1 (Homo sapiens) (UniProt P54619+Q9Y478+Q13131); test: Inhibition of AMPK A1/B1/G1 (unknown origin) at 100 nM in the presence of ATP by Kinome scan method relative to control; format: protein-complex assay
Homo sapiens = species on record: Homo sapiens; test: Inhibition of CDK2/cyclin A (unknown origin) at 100 nM in the presence of ATP by Kinome scan method relative to control
[11] = molecular target: Cyclin-dependent kinase 5/CDK5 activator 1 (Homo sapiens) (UniProt Q00535+Q15078); test: Inhibition of CDK5/p25 (unknown origin) at 100 nM in the presence of ATP by Kinome scan method relative to control; format: protein-complex assay
Sequence of Cyclin-dependent kinase 5/CDK5 activator 1 (Homo sapiens) (Q00535 whole entry): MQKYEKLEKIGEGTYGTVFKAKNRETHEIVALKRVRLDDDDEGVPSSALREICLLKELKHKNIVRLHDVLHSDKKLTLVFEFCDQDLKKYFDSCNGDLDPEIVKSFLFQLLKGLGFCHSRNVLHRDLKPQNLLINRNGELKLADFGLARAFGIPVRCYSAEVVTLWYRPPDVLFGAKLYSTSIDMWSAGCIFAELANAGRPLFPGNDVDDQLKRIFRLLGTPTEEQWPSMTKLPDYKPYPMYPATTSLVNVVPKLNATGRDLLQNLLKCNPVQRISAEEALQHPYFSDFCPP
Sequence of Cyclin-dependent kinase 5/CDK5 activator 1 (Homo sapiens) (Q15078 99-307 partner limits assumed): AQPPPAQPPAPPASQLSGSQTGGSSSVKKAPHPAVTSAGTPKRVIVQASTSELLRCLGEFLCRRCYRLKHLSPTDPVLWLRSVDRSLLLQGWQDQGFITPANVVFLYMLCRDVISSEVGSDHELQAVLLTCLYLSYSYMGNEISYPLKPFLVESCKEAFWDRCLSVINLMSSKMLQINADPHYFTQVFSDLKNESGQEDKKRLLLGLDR

[12] = molecular target: Serine/threonine-protein kinase Chk2 (Homo sapiens) (UniProt O96017); test: Inhibition of CHEK2 (unknown origin) at 100 nM in the presence of ATP by Kinome scan method relative to control
Sequence of Serine/threonine-protein kinase Chk2 (Homo sapiens) (O96017 whole entry): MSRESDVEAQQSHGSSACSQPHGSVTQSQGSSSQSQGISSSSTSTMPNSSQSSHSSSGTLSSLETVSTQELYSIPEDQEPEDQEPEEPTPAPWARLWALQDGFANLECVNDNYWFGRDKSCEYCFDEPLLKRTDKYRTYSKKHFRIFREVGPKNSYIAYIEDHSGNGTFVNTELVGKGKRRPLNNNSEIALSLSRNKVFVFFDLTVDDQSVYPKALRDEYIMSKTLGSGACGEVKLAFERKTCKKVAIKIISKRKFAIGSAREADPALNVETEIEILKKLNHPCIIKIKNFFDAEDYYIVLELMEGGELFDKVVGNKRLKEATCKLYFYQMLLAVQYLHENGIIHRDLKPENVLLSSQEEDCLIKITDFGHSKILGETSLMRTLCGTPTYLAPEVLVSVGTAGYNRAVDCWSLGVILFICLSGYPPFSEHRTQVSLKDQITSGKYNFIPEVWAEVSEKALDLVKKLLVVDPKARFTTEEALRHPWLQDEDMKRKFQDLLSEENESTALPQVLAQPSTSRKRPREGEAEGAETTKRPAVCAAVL

[13] = molecular target: Homeodomain-interacting protein kinase 1 (Homo sapiens) (UniProt Q86Z02); test: Inhibition of HIPK1 (unknown origin) at 100 nM in the presence of ATP by Kinome scan method relative to control
Sequence of Homeodomain-interacting protein kinase 1 (Homo sapiens) (Q86Z02 whole entry, looked up): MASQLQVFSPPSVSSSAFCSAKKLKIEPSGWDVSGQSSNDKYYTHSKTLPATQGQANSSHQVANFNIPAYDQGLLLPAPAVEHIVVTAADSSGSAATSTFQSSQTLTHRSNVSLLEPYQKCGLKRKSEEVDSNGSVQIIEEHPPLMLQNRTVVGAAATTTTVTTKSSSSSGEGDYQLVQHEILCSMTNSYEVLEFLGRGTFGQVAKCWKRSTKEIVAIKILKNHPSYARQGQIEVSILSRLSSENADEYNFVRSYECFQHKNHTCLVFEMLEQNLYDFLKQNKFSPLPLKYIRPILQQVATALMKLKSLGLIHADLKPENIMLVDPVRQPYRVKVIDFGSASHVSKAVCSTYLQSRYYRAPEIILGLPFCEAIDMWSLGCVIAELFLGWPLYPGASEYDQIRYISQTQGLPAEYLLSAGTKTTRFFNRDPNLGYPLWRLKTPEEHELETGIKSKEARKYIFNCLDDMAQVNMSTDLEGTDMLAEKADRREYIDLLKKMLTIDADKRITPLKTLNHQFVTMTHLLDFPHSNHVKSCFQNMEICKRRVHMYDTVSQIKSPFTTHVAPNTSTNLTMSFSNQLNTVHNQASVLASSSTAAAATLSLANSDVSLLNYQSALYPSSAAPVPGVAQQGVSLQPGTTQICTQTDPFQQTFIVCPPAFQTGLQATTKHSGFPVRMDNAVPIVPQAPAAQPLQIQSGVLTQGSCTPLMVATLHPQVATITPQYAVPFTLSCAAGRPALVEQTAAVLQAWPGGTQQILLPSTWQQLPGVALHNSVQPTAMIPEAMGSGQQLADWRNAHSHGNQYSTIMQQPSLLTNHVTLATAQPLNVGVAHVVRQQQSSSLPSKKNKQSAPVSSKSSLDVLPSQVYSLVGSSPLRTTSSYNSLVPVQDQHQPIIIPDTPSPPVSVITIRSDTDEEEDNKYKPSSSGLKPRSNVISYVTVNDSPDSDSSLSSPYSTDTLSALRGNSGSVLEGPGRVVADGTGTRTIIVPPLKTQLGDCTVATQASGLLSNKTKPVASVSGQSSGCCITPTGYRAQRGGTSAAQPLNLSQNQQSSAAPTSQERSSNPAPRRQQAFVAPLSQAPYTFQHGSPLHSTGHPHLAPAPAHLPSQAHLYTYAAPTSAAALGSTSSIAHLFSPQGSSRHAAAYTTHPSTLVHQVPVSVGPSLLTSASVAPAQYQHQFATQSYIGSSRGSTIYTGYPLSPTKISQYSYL

[14] = molecular target: Tyrosine-protein kinase JAK2 (Homo sapiens) (UniProt O60674); test: Inhibition of JAK2 (unknown origin) at 100 nM in the presence of ATP by Kinome scan method relative to control
[15] = molecular target: MAP kinase-activated protein kinase 2 (Homo sapiens) (UniProt P49137); test: Inhibition of MAPKAPK2 (unknown origin) at 1000 nM in the presence of ATP by Kinome scan method relative to control
Sequence of MAP kinase-activated protein kinase 2 (Homo sapiens) (P49137 whole entry, looked up): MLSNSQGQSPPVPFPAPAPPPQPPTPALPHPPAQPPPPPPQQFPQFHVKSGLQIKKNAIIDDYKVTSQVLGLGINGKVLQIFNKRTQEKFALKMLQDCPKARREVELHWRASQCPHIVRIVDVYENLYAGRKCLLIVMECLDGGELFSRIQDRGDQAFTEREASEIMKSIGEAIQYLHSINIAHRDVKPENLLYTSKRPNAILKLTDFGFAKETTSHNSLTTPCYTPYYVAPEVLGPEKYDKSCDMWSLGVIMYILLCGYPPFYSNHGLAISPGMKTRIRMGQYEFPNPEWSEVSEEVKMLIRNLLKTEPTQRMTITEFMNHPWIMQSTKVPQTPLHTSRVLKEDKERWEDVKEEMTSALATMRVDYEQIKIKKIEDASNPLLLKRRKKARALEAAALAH

[16] = molecular target: Serine/threonine-protein kinase PLK1 (Homo sapiens) (UniProt P53350); test: Inhibition of PLK1 (unknown origin) at 100 nM in the presence of ATP by Kinome scan method relative to control
[17] = molecular target: Protein kinase C theta type (Homo sapiens) (UniProt Q04759); test: Inhibition of PRKCQ (unknown origin) at 1000 nM in the presence of ATP by Kinome scan method relative to control
Sequence of Protein kinase C theta type (Homo sapiens) (Q04759 whole entry, looked up): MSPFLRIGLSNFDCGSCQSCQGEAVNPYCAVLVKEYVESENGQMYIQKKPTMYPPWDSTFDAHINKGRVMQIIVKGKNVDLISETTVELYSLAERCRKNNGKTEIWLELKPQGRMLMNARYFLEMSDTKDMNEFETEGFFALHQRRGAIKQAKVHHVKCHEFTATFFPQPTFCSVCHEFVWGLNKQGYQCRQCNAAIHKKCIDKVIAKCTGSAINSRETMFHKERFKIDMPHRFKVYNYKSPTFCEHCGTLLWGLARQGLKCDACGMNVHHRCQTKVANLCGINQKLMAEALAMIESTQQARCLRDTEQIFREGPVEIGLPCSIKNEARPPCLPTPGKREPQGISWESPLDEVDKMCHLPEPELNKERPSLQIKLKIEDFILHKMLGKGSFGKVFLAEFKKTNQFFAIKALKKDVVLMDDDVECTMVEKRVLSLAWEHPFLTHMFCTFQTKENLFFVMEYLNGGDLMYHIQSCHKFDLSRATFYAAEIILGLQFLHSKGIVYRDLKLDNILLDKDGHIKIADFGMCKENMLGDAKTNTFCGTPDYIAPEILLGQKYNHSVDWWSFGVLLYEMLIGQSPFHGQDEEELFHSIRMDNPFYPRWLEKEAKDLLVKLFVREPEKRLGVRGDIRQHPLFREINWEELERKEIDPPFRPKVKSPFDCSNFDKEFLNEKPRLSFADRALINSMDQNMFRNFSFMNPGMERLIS

[18] = molecular target: CDK7/Cyclin H/MNAT1 (Homo sapiens) (UniProt P51946+P50613+P51948); test: Inhibition of CDK7/cyclin H/MNAT1 (unknown origin) at 1000 nM in the presence of ATP by Kinome scan method relative to control; format: protein-complex assay
[19] = molecular target: Dual specificity protein kinase CLK1 (Homo sapiens) (UniProt P49759); test: Inhibition of CLK (unknown origin) in human MDA-MB-468 cells assessed as SRSF4 phosphorylation level incubated for 3 hrs by immunoblot analysis; format: cell-based
Sequence of Dual specificity protein kinase CLK1 (Homo sapiens) (P49759 whole entry, looked up): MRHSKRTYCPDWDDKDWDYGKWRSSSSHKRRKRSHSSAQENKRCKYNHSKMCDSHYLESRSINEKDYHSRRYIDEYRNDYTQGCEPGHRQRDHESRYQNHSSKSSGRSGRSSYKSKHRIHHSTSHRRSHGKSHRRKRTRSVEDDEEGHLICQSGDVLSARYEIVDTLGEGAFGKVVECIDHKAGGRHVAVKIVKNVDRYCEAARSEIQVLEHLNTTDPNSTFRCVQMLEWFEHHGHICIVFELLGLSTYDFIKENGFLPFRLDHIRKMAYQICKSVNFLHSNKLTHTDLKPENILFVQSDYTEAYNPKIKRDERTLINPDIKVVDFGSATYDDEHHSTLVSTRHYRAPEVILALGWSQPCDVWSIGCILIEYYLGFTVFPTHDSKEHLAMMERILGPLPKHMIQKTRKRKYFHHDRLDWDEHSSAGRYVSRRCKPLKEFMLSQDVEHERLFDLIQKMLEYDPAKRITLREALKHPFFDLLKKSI

[20] = molecular target: Dual specificity protein kinase CLK3 (Homo sapiens) (UniProt P49761); test: Inhibition of CLK3 (unknown origin) in human HCT-116 cells assessed as increase in CLK3 protein level at 0.5 to 0.1 uM incubated for 6 hrs by immunoblot analysis; format: cell-based; details: dose 0.5-0.1 µM
Procedure, shortened: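 HCT116 cells were treated for 3 or 6 h and lysed in SDS sample buffer (Tris-HCl pH 6.8), then boiled for 5 min. Lysates were run on 5–15% or 4–12% gradient gels and transferred to nitrocellulose or PVDF. Blots were blocked in milk or BSA/TBS-T and probed overnight at 4 °C with anti-phospho-SR (1H4, 1/1000), anti-SR, anti-CLK1 or anti-CLK3 antibodies, with GAPDH as loading control.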

HCT-116 [21] = test: Induction of cell cycle arrest in human HCT-116 cells assessed as sub G0/G1 phase at 0.1 uM incubated for 6 hrs by flow cytometry analysis (Rvb=1.6%); format: functional
HCT-116 [22] = test: Induction of cell cycle arrest in human HCT-116 cells assessed as S phase at 0.5 uM incubated for 6 hrs by flow cytometry analysis (Rvb=39.3%); format: functional
HCT-116 [23] = test: Induction of cell cycle arrest in human HCT-116 cells assessed as G0/G1 phase at 5 uM incubated for 6 hrs by flow cytometry analysis (Rvb=35.0%); format: functional
HCT-116 [24] = test: Induction of cell cycle arrest in human HCT-116 cells assessed as S phase at 10 uM incubated for 6 hrs by flow cytometry analysis (Rvb=39.3%); format: functional
HCT-116 [25] = test: Induction of cell cycle arrest in human HCT-116 cells assessed as S phase at 0.1 uM incubated for 24 hrs by flow cytometry analysis (Rvb=46.4%); format: functional
HCT-116 [26] = test: Induction of cell cycle arrest in human HCT-116 cells assessed as G2/M phase at 0.5 uM incubated for 24 hrs by flow cytometry analysis (Rvb=17.9%); format: functional
HCT-116 [27] = test: Induction of cell cycle arrest in human HCT-116 cells assessed as G0/G1 phase at 1 uM incubated for 24 hrs by flow cytometry analysis (Rvb=35.7%); format: functional
HCT-116 [28] = test: Induction of cell cycle arrest in human HCT-116 cells assessed as G0/G1 phase at 5 uM incubated for 24 hrs by flow cytometry analysis (Rvb=35.7%); format: functional
[29] = molecular target: Dual specificity tyrosine-phosphorylation-regulated kinase 1B (Homo sapiens, UniProt Q9Y463); test: Inhibition of DYRK1B (unknown origin) using ULight-MBP peptide as substrate incubated for 10 mins in presence of ATP incubated for 45 mins by LANCE Ultra kinase assay

- inhibition [4]: 92%
- inhibition [5]: -3%
- inhibition [6]: -3%
- inhibition [7]: -3%
- inhibition [8]: 2%
- inhibition [9]: 56%
- inhibition [10]: -2%
- inhibition (Homo sapiens): 0%
- inhibition [11]: 2%
- inhibition [12]: 22%
- inhibition [13]: -1%
- inhibition [14]: -7%
- inhibition [15]: 2%
- inhibition [16]: 8%
- inhibition [17]: 4%
- inhibition [18]: -3%
- inhibition [19]: Active
- inhibition [20]: Active
- IC50 [29]: 0.23 µM
Compound: CN1CCN(C(=O)C(C)(C)c2ccc(C(=O)Nc3cn4cc(-c5ccncc5)ccc4n3)cc2)CC1 [T3-CLK]
- viability at 1 µM (HCT-116 [1]): 88.4%
- viability at 5 µM (HCT-116 [2]): 86.6%
- Activity (HCT-116 [3]): 8.13%
- Activity (HCT-116 [21]): 1.5%
- Activity (HCT-116 [22]): 46.9%
- Activity (HCT-116 [23]): 28.1%
- Activity (HCT-116 [24]): 45.3%
- Activity (HCT-116 [25]): 40.7%
- Activity (HCT-116 [26]): 68.1%
- Activity (HCT-116 [27]): 7.3%
- Activity (HCT-116 [28]): 13.3%

— ChEMBL document CHEMBL5696444 (Nat Commun, 2017)
